A value given as a limit tells only on which side of the number the result lay.

Format in all cases: cell-based
The test system of assay [1] is RAW264.7. As to the kind of experiment: Inhibition of LPS-induced NF-kappaB activation in mouse RAW264.7 cells transfected with IKKbeta-pSV-b-galactosidase control vector at 30 uM after 20 hrs by secretory alkaline phosphatase assay. The essentials:
(§1)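 RAW 264.7 cells stably carrying a pNF-κB-SEAP-NPT reporter were transfected by lipofectamine with a constitutively active IKKβ vector plus pSV-β-galactosidase control vector. Cells were treated with samples for 20 h. Culture medium aliquots were heated at 65 °C for 5 min and reacted with 4-methylumbelliferyl phosphate in the dark. SEAP fluorescence was read at ex 360/em 449 nm and normalized to β-galactosidase activity.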

Assay [2] in a line: Inhibition of LPS-induced NF-kappaB activation in mouse RAW264.7 cells transfected with IKKbeta-pSV-b-galactosidase control vector after 20 hrs by secretory alkaline phosphatase assay. The procedure, abridged: as §1
For assay [3], the system named is RAW264.7. In words: Cytotoxicity against mouse RAW264.7 cells by MTT assay. For orientation: Tetrazolium assays rely on reduction of a dye to a coloured formazan, in cell work by metabolically active cells.

One may read the inhibition as the change of the read-out against control, counted positive when it falls. The low end stands for little suppression, the high end for strong suppression. A word on the IC50: it is the midpoint of a concentration-inhibition curve. On to `CCCCCCCCCCOc1cccc(O)c1C(=O)/C=C/c1ccc(OC)cc1`, for which, in assay [1], the inhibition is 18%. The IC50 in assay [2] and in assay [3] was above 30 µM each time.

In turn, `CCCCCCCCCCOc1cccc(O)c1C(=O)/C=C/c1ccc(O)cc1` showed an inhibition in assay [1] of 100%. Moreover, the IC50 in assay [2] is 2.7 µM; in assay [3], above 30 µM.

`CCCCCCCCCCCCCCCCCCOc1cccc(O)c1C(=O)/C=C/c1ccc(O)cc1` registered an inhibition in assay [1] of 22%. The IC50 in assay [2] and in assay [3] was above 30 µM throughout.

Compound `CCCCCCCCCCOc1cccc(O)c1C(=O)/C=C/c1cccc(O)c1` yielded an inhibition in assay [1] of 22%. Besides, the IC50 in assay [2] and in assay [3] was above 30 µM in each case.

In the case of `CCCCCCCCCCOc1cccc(O)c1C(=O)/C=C/c1ccc(O)c(Cl)c1`, the inhibition in assay [1] turned out to be 100%. The figures for the IC50 in assay [2] and in assay [3] were 9.6 µM and above 30 µM, respectively.

In assay [1], `CCCCCCCCCCOc1cccc(O)c1C(=O)/C=C/c1cc(OC)c(O)c(OC)c1` registered an inhibition of 53%. For the same compound, the IC50 in assay [2] and in assay [3] was above 30 µM each time.

Turning to `O=C(/C=C/c1ccc(O)cc1)c1c(O)cccc1OCc1ccccc1`, the inhibition in assay [1] worked out at 28%. The half-maximal inhibitory concentration (IC50) in assay [2] and in assay [3] was above 30 µM throughout.

In the case of `CCCCCCCCC(CCCCCC)CCOc1cccc(O)c1C(=O)/C=C/c1ccc(O)cc1` (configuration not stated), the inhibition in assay [1] was 100%. Besides, the IC50 in assay [2] is 9.6 µM; in assay [3] it was above 30 µM.

With `CC(C)CCOc1cccc(O)c1C(=O)/C=C/c1ccc(O)cc1`, the inhibition in assay [1] was 100%. Moreover, the results for the IC50 in assay [2] and in assay [3] were 10 µM and above 30 µM, respectively.

Regarding `CCCCCCCCCCCCCCCCOc1cccc(O)c1C(=O)/C=C/c1ccc(O)cc1`, the inhibition in assay [1] was determined as 42%. In addition, the IC50 in assay [2] and in assay [3] was above 30 µM in each case.

In assay [1], `CCCCCCOc1cccc(O)c1C(=O)/C=C/c1ccc(O)cc1` registered an inhibition of 15%. In addition, the IC50 in assay [2] and in assay [3] was above 30 µM each time.

On to `CCCCCCCCCCCCCCOc1ccc(C(=O)/C=C/c2ccc(O)cc2)c(O)c1`, for which the inhibition in assay [1] was 50%. Moreover, the figures for the IC50 in assay [2] and in assay [3] were 29 µM and above 30 µM, respectively.

As for `CCCCCCCCCCCCOc1cccc(O)c1C(O)CCc1ccc(O)cc1` (configuration not stated), the inhibition in assay [1] turned out to be 80%. The IC50 in assay [2] and in assay [3] was above 30 µM in each case.

`CCCCCCCCOc1cccc(O)c1C(=O)/C=C/c1ccc(O)cc1` returned an inhibition in assay [1] of 100%. Also, the IC50 is 5 µM in assay [2] and above 30 µM in assay [3].

In assay [1], `CCCCCCCCCCOc1cccc(O)c1C(=O)/C=C/c1ccc(Cl)c(Cl)c1` displayed an inhibition of 26%. Further, the IC50 in assay [2] and in assay [3] was above 30 µM in each case.

For `CCCCCCCCCCCCOc1cccc(O)c1C(=O)/C=C/c1ccc(O)cc1`, in assay [1], the inhibition stood at 100%. Further, the IC50 in assay [2] was 9.4 µM; in assay [3] it was above 30 µM.

Regarding `O=C(/C=C/c1ccc(O)cc1)c1c(O)cccc1OCC1CCCCC1`, the inhibition in assay [1] stood at 60%. The IC50 in assay [2] and in assay [3] was above 30 µM throughout.

In turn, `CCCCCCCCCCOc1cccc(O)c1C(=O)/C=C/c1ccccc1O` came in with an inhibition in assay [1] of 45%. Also, the IC50 in assay [2] and in assay [3] was above 30 µM throughout.

In the case of `CCCCCCCCCCCCOc1cccc(O)c1C(=O)CCc1ccc(O)cc1`, in assay [1], the inhibition is 52%. The IC50 in assay [2] and in assay [3] was above 30 µM in each case.

Take `CCCCCCCCCCCCCCOc1cccc(O)c1C(=O)/C=C/c1ccc(O)cc1`: in assay [1], the inhibition amounted to 100%. Also, the IC50 in assay [2] is 4.2 µM; in assay [3], above 30 µM.

In turn, `CCCCC/C=C\CCCCOc1cccc(O)c1C(=O)/C=C/c1ccc(O)cc1` returned an inhibition in assay [1] of 8%. Besides, the half-maximal inhibitory concentration (IC50) in assay [2] and in assay [3] was above 30 µM each time.

Regarding `CCCCCCCCCCCCCCOc1cccc(O)c1C(=O)/C=C/c1ccc(OCCCCCCCCCCCCC)cc1`, in assay [1], the inhibition worked out at 10%. The IC50 in assay [2] and in assay [3] was above 30 µM each time.

Turning to `CCCCCCCCCCOc1cccc(O)c1C(=O)/C=C/c1ccc(C)cc1`, in assay [1], the inhibition amounted to 8%. Also, the IC50 in assay [2] and in assay [3] was above 30 µM throughout.

Turning to `CCCCCCOc1cccc(O)c1C(=O)/C=C/c1ccc(OCCCCC)cc1`, the inhibition in assay [1] was 17%. Further, the IC50 in assay [2] and in assay [3] was above 30 µM throughout.
